System: HT-29
Assay: Cytotoxicity against human HT-29 cells after 96 hrs under hypoxic condition by MTT assay
Type: functional, cell-based
Conditions: Homo sapiens, HT-29, 96 h; read-out: IC50
Outline: (§1)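 MTT viability assay in HT-29 (high CA IX) and MDA-MB-231 (normal CA IX) cells under normoxic and hypoxic conditions; IC50 values reported.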

Row | Compound | IC50 [µM]
1 | C[C@H]1[C@@H](Oc2ccc3c(C(F)(F)F)cc(=O)oc3c2)O[C@@H]2O[C@@]3(C)CC[C@H]4[C@H](C)CC[C@@H]1[C@@]24OO3 | 22.3
2 | CCOC(=O)c1cc2ccc(O[C@H]3O[C@@H]4O[C@@]5(C)CC[C@H]6[C@H](C)CC[C@@H]([C@H]3C)[C@@]46OO5)cc2oc1=O | 7.17
3 | Cc1c(Cl)c(=O)oc2cc(-n3cc(CO[C@H]4O[C@@H]5O[C@@]6(C)CC[C@H]7[C@H](C)CC[C@@H]([C@H]4C)[C@@]57OO6)nn3)ccc12 | 1.15
4 | Cc1cc(=O)oc2cc(OCCO[C@H]3O[C@@H]4O[C@@]5(C)CC[C@H]6[C@H](C)CC[C@@H]([C@H]3C)[C@@]46OO5)ccc12 | 3.69
5 | Cc1c(F)c(=O)oc2cc(-n3cc(CO[C@H]4O[C@@H]5O[C@@]6(C)CC[C@H]7[C@H](C)CC[C@@H]([C@H]4C)[C@@]57OO6)nn3)ccc12 | 7.39
6 | COc1cccc2c1C(=O)c1c(O)c3c(c(O)c1C2=O)C[C@@](O)(C(=O)CO)C[C@@H]3O[C@H]1C[C@H](N)[C@H](O)[C@H](C)O1 [DOXORUBICIN] | 0.25
7 | C[C@H]1[C@@H](OCCc2cn(CCCOc3ccc4c(C(F)(F)F)cc(=O)oc4c3)nn2)O[C@@H]2O[C@@]3(C)CC[C@H]4[C@H](C)CC[C@@H]1[C@@]24OO3 | 4.29
8 | C[C@H]1[C@@H](OCc2cn(-c3ccc4c(C(F)(F)F)cc(=O)oc4c3)nn2)O[C@@H]2O[C@@]3(C)CC[C@H]4[C@H](C)CC[C@@H]1[C@@]24OO3 | 5.33
9 | COC(=O)c1cc2ccc(OCCn3cc(CCO[C@H]4O[C@@H]5O[C@@]6(C)CC[C@H]7[C@H](C)CC[C@@H]([C@H]4C)[C@@]57OO6)nn3)cc2oc1=O | 75.7
10 | Cc1c(C)c2ccc(O[C@H]3O[C@@H]4O[C@@]5(C)CC[C@H]6[C@H](C)CC[C@@H]([C@H]3C)[C@@]46OO5)cc2oc1=O | 30.3
11 | Cc1cc(=O)oc2cc(OCCCO[C@H]3O[C@@H]4O[C@@]5(C)CC[C@H]6[C@H](C)CC[C@@H]([C@H]3C)[C@@]46OO5)ccc12 | 8.71
12 | Cc1c(C)c2ccc(OCCCn3cc(CCO[C@H]4O[C@@H]5O[C@@]6(C)CC[C@H]7[C@H](C)CC[C@@H]([C@H]4C)[C@@]57OO6)nn3)cc2oc1=O | 0.11
13 | Cc1c(Cl)c(=O)oc2cc(-n3cc(CCO[C@H]4O[C@@H]5O[C@@]6(C)CC[C@H]7[C@H](C)CC[C@@H]([C@H]4C)[C@@]57OO6)nn3)ccc12 | 0.01
14 | C[C@H]1[C@@H](OCCCOc2ccc3c(C(F)(F)F)cc(=O)oc3c2)O[C@@H]2O[C@@]3(C)CC[C@H]4[C@H](C)CC[C@@H]1[C@@]24OO3 | 1.19
15 | Cc1c(Cl)c(=O)oc2cc(OCCCO[C@H]3O[C@@H]4O[C@@]5(C)CC[C@H]6[C@H](C)CC[C@@H]([C@H]3C)[C@@]46OO5)ccc12 | 8.05

System: MDA-MB-231
Assay: Cytotoxicity against human MDA-MB-231 cells after 96 hrs under hypoxic condition by MTT assay
Type: functional, cell-based
Conditions: Homo sapiens, MDA-MB-231, 96 h; read-out: IC50
Outline: as §1

Row | Compound | IC50 [µM]
16 | C[C@H]1[C@@H](Oc2ccc3c(C(F)(F)F)cc(=O)oc3c2)O[C@@H]2O[C@@]3(C)CC[C@H]4[C@H](C)CC[C@@H]1[C@@]24OO3 | 3.25
17 | CCOC(=O)c1cc2ccc(O[C@H]3O[C@@H]4O[C@@]5(C)CC[C@H]6[C@H](C)CC[C@@H]([C@H]3C)[C@@]46OO5)cc2oc1=O | 2.85
18 | Cc1c(Cl)c(=O)oc2cc(-n3cc(CO[C@H]4O[C@@H]5O[C@@]6(C)CC[C@H]7[C@H](C)CC[C@@H]([C@H]4C)[C@@]57OO6)nn3)ccc12 | 24.7
19 | Cc1cc(=O)oc2cc(OCCO[C@H]3O[C@@H]4O[C@@]5(C)CC[C@H]6[C@H](C)CC[C@@H]([C@H]3C)[C@@]46OO5)ccc12 | 0.1
20 | Cc1c(F)c(=O)oc2cc(-n3cc(CO[C@H]4O[C@@H]5O[C@@]6(C)CC[C@H]7[C@H](C)CC[C@@H]([C@H]4C)[C@@]57OO6)nn3)ccc12 | 2.6
21 | COc1cccc2c1C(=O)c1c(O)c3c(c(O)c1C2=O)C[C@@](O)(C(=O)CO)C[C@@H]3O[C@H]1C[C@H](N)[C@H](O)[C@H](C)O1 [DOXORUBICIN] | 5.98
22 | C[C@H]1[C@@H](OCCc2cn(CCCOc3ccc4c(C(F)(F)F)cc(=O)oc4c3)nn2)O[C@@H]2O[C@@]3(C)CC[C@H]4[C@H](C)CC[C@@H]1[C@@]24OO3 | 6.58
23 | C[C@H]1[C@@H](OCc2cn(-c3ccc4c(C(F)(F)F)cc(=O)oc4c3)nn2)O[C@@H]2O[C@@]3(C)CC[C@H]4[C@H](C)CC[C@@H]1[C@@]24OO3 | 49.6
24 | COC(=O)c1cc2ccc(OCCn3cc(CCO[C@H]4O[C@@H]5O[C@@]6(C)CC[C@H]7[C@H](C)CC[C@@H]([C@H]4C)[C@@]57OO6)nn3)cc2oc1=O | 58.4
25 | Cc1c(C)c2ccc(O[C@H]3O[C@@H]4O[C@@]5(C)CC[C@H]6[C@H](C)CC[C@@H]([C@H]3C)[C@@]46OO5)cc2oc1=O | 6.44
26 | Cc1cc(=O)oc2cc(OCCCO[C@H]3O[C@@H]4O[C@@]5(C)CC[C@H]6[C@H](C)CC[C@@H]([C@H]3C)[C@@]46OO5)ccc12 | 22.9
27 | Cc1c(C)c2ccc(OCCCn3cc(CCO[C@H]4O[C@@H]5O[C@@]6(C)CC[C@H]7[C@H](C)CC[C@@H]([C@H]4C)[C@@]57OO6)nn3)cc2oc1=O | 33.2
28 | Cc1c(Cl)c(=O)oc2cc(-n3cc(CCO[C@H]4O[C@@H]5O[C@@]6(C)CC[C@H]7[C@H](C)CC[C@@H]([C@H]4C)[C@@]57OO6)nn3)ccc12 | 1.03
29 | C[C@H]1[C@@H](OCCCOc2ccc3c(C(F)(F)F)cc(=O)oc3c2)O[C@@H]2O[C@@]3(C)CC[C@H]4[C@H](C)CC[C@@H]1[C@@]24OO3 | 8.86
30 | Cc1c(Cl)c(=O)oc2cc(OCCCO[C@H]3O[C@@H]4O[C@@]5(C)CC[C@H]6[C@H](C)CC[C@@H]([C@H]3C)[C@@]46OO5)ccc12 | 2.38

System: HT-29
Assay: Cytotoxicity against human HT-29 cells after 96 hrs under normoxic condition by MTT assay
Type: functional, cell-based
Conditions: Homo sapiens, HT-29, 96 h; read-out: IC50
Outline: as §1

Row | Compound | IC50 [µM]
31 | C[C@H]1[C@@H](Oc2ccc3c(C(F)(F)F)cc(=O)oc3c2)O[C@@H]2O[C@@]3(C)CC[C@H]4[C@H](C)CC[C@@H]1[C@@]24OO3 | 11.1
32 | CCOC(=O)c1cc2ccc(O[C@H]3O[C@@H]4O[C@@]5(C)CC[C@H]6[C@H](C)CC[C@@H]([C@H]3C)[C@@]46OO5)cc2oc1=O | 3.45
33 | Cc1c(Cl)c(=O)oc2cc(-n3cc(CO[C@H]4O[C@@H]5O[C@@]6(C)CC[C@H]7[C@H](C)CC[C@@H]([C@H]4C)[C@@]57OO6)nn3)ccc12 | 4.27
34 | Cc1cc(=O)oc2cc(OCCO[C@H]3O[C@@H]4O[C@@]5(C)CC[C@H]6[C@H](C)CC[C@@H]([C@H]3C)[C@@]46OO5)ccc12 | 2.35
35 | Cc1c(F)c(=O)oc2cc(-n3cc(CO[C@H]4O[C@@H]5O[C@@]6(C)CC[C@H]7[C@H](C)CC[C@@H]([C@H]4C)[C@@]57OO6)nn3)ccc12 | 3.35
36 | COc1cccc2c1C(=O)c1c(O)c3c(c(O)c1C2=O)C[C@@](O)(C(=O)CO)C[C@@H]3O[C@H]1C[C@H](N)[C@H](O)[C@H](C)O1 [DOXORUBICIN] | 0.24
37 | C[C@H]1[C@@H](OCCc2cn(CCCOc3ccc4c(C(F)(F)F)cc(=O)oc4c3)nn2)O[C@@H]2O[C@@]3(C)CC[C@H]4[C@H](C)CC[C@@H]1[C@@]24OO3 | 5.88
38 | C[C@H]1[C@@H](OCc2cn(-c3ccc4c(C(F)(F)F)cc(=O)oc4c3)nn2)O[C@@H]2O[C@@]3(C)CC[C@H]4[C@H](C)CC[C@@H]1[C@@]24OO3 | 5.22
39 | COC(=O)c1cc2ccc(OCCn3cc(CCO[C@H]4O[C@@H]5O[C@@]6(C)CC[C@H]7[C@H](C)CC[C@@H]([C@H]4C)[C@@]57OO6)nn3)cc2oc1=O | 67.2
40 | Cc1c(C)c2ccc(O[C@H]3O[C@@H]4O[C@@]5(C)CC[C@H]6[C@H](C)CC[C@@H]([C@H]3C)[C@@]46OO5)cc2oc1=O | 11.8
41 | Cc1cc(=O)oc2cc(OCCCO[C@H]3O[C@@H]4O[C@@]5(C)CC[C@H]6[C@H](C)CC[C@@H]([C@H]3C)[C@@]46OO5)ccc12 | 13.8
42 | Cc1c(C)c2ccc(OCCCn3cc(CCO[C@H]4O[C@@H]5O[C@@]6(C)CC[C@H]7[C@H](C)CC[C@@H]([C@H]4C)[C@@]57OO6)nn3)cc2oc1=O | 5
43 | Cc1c(Cl)c(=O)oc2cc(-n3cc(CCO[C@H]4O[C@@H]5O[C@@]6(C)CC[C@H]7[C@H](C)CC[C@@H]([C@H]4C)[C@@]57OO6)nn3)ccc12 | 1.5
44 | C[C@H]1[C@@H](OCCCOc2ccc3c(C(F)(F)F)cc(=O)oc3c2)O[C@@H]2O[C@@]3(C)CC[C@H]4[C@H](C)CC[C@@H]1[C@@]24OO3 | 4.57
45 | Cc1c(Cl)c(=O)oc2cc(OCCCO[C@H]3O[C@@H]4O[C@@]5(C)CC[C@H]6[C@H](C)CC[C@@H]([C@H]3C)[C@@]46OO5)ccc12 | 2.55

System: MDA-MB-231
Assay: Cytotoxicity against human MDA-MB-231 cells after 96 hrs under normoxic condition by MTT assay
Type: functional, cell-based
Conditions: Homo sapiens, MDA-MB-231, 96 h; read-out: IC50
Outline: as §1

Row | Compound | IC50 [µM]
46 | C[C@H]1[C@@H](Oc2ccc3c(C(F)(F)F)cc(=O)oc3c2)O[C@@H]2O[C@@]3(C)CC[C@H]4[C@H](C)CC[C@@H]1[C@@]24OO3 | 56.8
47 | CCOC(=O)c1cc2ccc(O[C@H]3O[C@@H]4O[C@@]5(C)CC[C@H]6[C@H](C)CC[C@@H]([C@H]3C)[C@@]46OO5)cc2oc1=O | 21.9
48 | Cc1c(Cl)c(=O)oc2cc(-n3cc(CO[C@H]4O[C@@H]5O[C@@]6(C)CC[C@H]7[C@H](C)CC[C@@H]([C@H]4C)[C@@]57OO6)nn3)ccc12 | 50.5
49 | Cc1cc(=O)oc2cc(OCCO[C@H]3O[C@@H]4O[C@@]5(C)CC[C@H]6[C@H](C)CC[C@@H]([C@H]3C)[C@@]46OO5)ccc12 | 4.29
50 | Cc1c(F)c(=O)oc2cc(-n3cc(CO[C@H]4O[C@@H]5O[C@@]6(C)CC[C@H]7[C@H](C)CC[C@@H]([C@H]4C)[C@@]57OO6)nn3)ccc12 | 3.47
51 | COc1cccc2c1C(=O)c1c(O)c3c(c(O)c1C2=O)C[C@@](O)(C(=O)CO)C[C@@H]3O[C@H]1C[C@H](N)[C@H](O)[C@H](C)O1 [DOXORUBICIN] | 1.07
52 | C[C@H]1[C@@H](OCCc2cn(CCCOc3ccc4c(C(F)(F)F)cc(=O)oc4c3)nn2)O[C@@H]2O[C@@]3(C)CC[C@H]4[C@H](C)CC[C@@H]1[C@@]24OO3 | 32.5
53 | C[C@H]1[C@@H](OCc2cn(-c3ccc4c(C(F)(F)F)cc(=O)oc4c3)nn2)O[C@@H]2O[C@@]3(C)CC[C@H]4[C@H](C)CC[C@@H]1[C@@]24OO3 | > 100
54 | COC(=O)c1cc2ccc(OCCn3cc(CCO[C@H]4O[C@@H]5O[C@@]6(C)CC[C@H]7[C@H](C)CC[C@@H]([C@H]4C)[C@@]57OO6)nn3)cc2oc1=O | 61
55 | Cc1c(C)c2ccc(O[C@H]3O[C@@H]4O[C@@]5(C)CC[C@H]6[C@H](C)CC[C@@H]([C@H]3C)[C@@]46OO5)cc2oc1=O | 78.8
56 | Cc1cc(=O)oc2cc(OCCCO[C@H]3O[C@@H]4O[C@@]5(C)CC[C@H]6[C@H](C)CC[C@@H]([C@H]3C)[C@@]46OO5)ccc12 | 30
57 | Cc1c(C)c2ccc(OCCCn3cc(CCO[C@H]4O[C@@H]5O[C@@]6(C)CC[C@H]7[C@H](C)CC[C@@H]([C@H]4C)[C@@]57OO6)nn3)cc2oc1=O | > 100
58 | Cc1c(Cl)c(=O)oc2cc(-n3cc(CCO[C@H]4O[C@@H]5O[C@@]6(C)CC[C@H]7[C@H](C)CC[C@@H]([C@H]4C)[C@@]57OO6)nn3)ccc12 | 5.19
59 | C[C@H]1[C@@H](OCCCOc2ccc3c(C(F)(F)F)cc(=O)oc3c2)O[C@@H]2O[C@@]3(C)CC[C@H]4[C@H](C)CC[C@@H]1[C@@]24OO3 | 13.6
60 | Cc1c(Cl)c(=O)oc2cc(OCCCO[C@H]3O[C@@H]4O[C@@]5(C)CC[C@H]6[C@H](C)CC[C@@H]([C@H]3C)[C@@]46OO5)ccc12 | 0.6

Source: ChEMBL document CHEMBL4152206, “Design, synthesis, cytotoxicity and mechanism of novel dihydroartemisinin-coumarin hybrids as potential anti-cancer agents” (Eur J Med Chem, 2018)
